# Shown are actives, neighbours in structure and some others; about 2.3% of the full set was active somewhere.
# TRPC6 activator: mouse TRPC6 channel activators, primary screen, cell-based, HEK293, membrane potential dye | Short transient receptor potential channel 6 (Mus musculus), Q61143 | HEK293-TRPC6 membrane potential dye fluorescence; stronger effect = higher value | B-score at 10 µM | 310,000 compounds, 0.13% hits | AID 2550, 2010;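 active = B-score of the integrated fluorescence ratio above library mean plus 3 SD, and starting fluorescence ratio within library mean plus 5 SD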;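 also: higher score means more depolarization so channel activation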
# Target sequence (Q61143 whole entry, looked up): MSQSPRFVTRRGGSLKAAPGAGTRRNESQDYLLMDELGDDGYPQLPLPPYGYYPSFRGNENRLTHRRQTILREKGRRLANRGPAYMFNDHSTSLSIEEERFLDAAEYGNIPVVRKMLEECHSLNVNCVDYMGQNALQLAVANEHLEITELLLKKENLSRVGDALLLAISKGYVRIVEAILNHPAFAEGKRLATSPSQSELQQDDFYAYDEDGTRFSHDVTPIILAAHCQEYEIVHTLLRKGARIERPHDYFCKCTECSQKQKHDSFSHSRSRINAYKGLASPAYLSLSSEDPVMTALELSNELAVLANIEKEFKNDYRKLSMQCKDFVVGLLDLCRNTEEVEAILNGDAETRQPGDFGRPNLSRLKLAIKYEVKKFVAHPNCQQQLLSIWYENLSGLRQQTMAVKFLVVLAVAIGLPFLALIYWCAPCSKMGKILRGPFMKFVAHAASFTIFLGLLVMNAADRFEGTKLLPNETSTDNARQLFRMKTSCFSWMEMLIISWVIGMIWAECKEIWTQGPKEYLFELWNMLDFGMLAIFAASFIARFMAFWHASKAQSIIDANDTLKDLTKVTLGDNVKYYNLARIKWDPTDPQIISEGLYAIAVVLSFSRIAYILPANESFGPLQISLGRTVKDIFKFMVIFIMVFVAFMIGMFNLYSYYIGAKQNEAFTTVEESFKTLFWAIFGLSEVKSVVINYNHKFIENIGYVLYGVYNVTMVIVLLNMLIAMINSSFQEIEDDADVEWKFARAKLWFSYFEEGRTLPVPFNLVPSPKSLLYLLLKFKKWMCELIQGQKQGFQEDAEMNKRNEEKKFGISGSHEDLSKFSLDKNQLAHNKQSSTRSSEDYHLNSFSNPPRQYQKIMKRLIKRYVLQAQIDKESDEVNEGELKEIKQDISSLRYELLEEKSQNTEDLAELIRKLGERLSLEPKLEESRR
# TRPC4 potent: positive allosteric modulators of TRPC4, primary screen, cell-based, mouse TRPC4beta, HEK293 mu-opioid, Fluo-4 calcium | B-score at 10 µM | DAMGO EC20, Fluo-4 Ca2+ flux; stronger effect = higher value | AID 2227, 2009 | 310,000 compounds, 0.42% hits | Short transient receptor potential channel 4 (Mus musculus), Q9QUQ5;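 active = B-score of calcium response area above 5 SD of library B-scores, with initial fluorescence ratio within 5 SD of library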;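 also: B-score of integrated fluorescence ratio over time as area under calcium response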
# TRPC4 agonist: activators of mouse TRPC4 channel, primary screen, Fluo4 calcium, HEK293 TRPC4beta/mu-opioid cells; Short transient receptor potential channel 4 (Mus musculus), Q9QUQ5; Fluo4 calcium fluorescence; stronger effect = higher value; B-score at 10 µM; 310,000 compounds, 0.49% hits; AID 2237, 2010;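 active = B-score above 5 SD of library B-scores, and initial fluorescence ratio not above library mean plus 5 SD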;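 also: positive B-score marks a calcium rise read as TRPC4 activation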
#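 System – HEK293 cells stably co-expressing mouse TRPC4beta and mu-opioid receptor · Signal – Fluo4 calcium-sensitive dye fluorescence, kinetic, 1 Hz baseline · Benchmarks – buffer (low) and maximal DAMGO (high) · Read-out – B score of integrated fluorescence ratio per well · Incubation – dye loading 45 min room temperature, 110 s kinetic read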
# TRPC6 inh: mouse TRPC6 channel inhibitors, primary screen, cell-based, HEK293, membrane potential dye; AID 2553, 2010; Short transient receptor potential channel 6 (Mus musculus), Q61143; B-score at 10 µM; ACh-evoked depolarization; stronger effect = lower value; 310,000 compounds, 1.1% hits;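 active = B-score under library mean minus 3 SD, initial fluorescence not abnormally high, positive integrated signal ratio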;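 also: B-score derived from integrated fluorescence ratio over the kinetic read; more negative B-score means stronger inhibition of depolarization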
# TRPC4 block: inhibitors of mouse TRPC4 channel, primary screen, Fluo4 calcium, HEK293 TRPC4beta/mu-opioid cells; B-score at 10 µM; AID 2247, 2010; Short transient receptor potential channel 4 (Mus musculus), Q9QUQ5; 300,000 compounds, 0.39% hits; DAMGO-evoked Fluo4 calcium flux; stronger effect = lower value;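 active = B-score over 3 SD under the library average, no early fluorescence shift, positive overall ratio signal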
#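 Assay system: HEK293 cells with stable TRPC4beta plus mu-opioid receptor expression; Probe or stimulus: DAMGO in two steps, submaximal then maximal; Dosing: single-point compound dosing; Measured by: Fluo4 calcium-dye fluorescence, kinetic read; Read-out basis: B score from integrated Fluo4 fluorescence ratio.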
# Starred values were filed as active, the others as inactive; i = inactive.
SMILES,TRPC6 activator,TRPC4 potent,TRPC4 agonist,TRPC6 inh,TRPC4 block
OC1(c2ccc(F)cc2)CCN(Cc2ccccc2)C1 (stereo not drawn),i,i,i,i,-6*
CCOc1cc(/C=N/NC(=O)C(C)Sc2ccccc2)ccc1O (stereo not drawn),i,i,i,i,i
CC(=O)c1ccc(NC(=O)C(C)NCc2ccccc2Cl)cc1 (stereo not drawn),i,i,i,i,i
CC(=O)NCCOc1cccc2ccccc12,i,i,i,i,i
O=C(c1ccccc1)N(Cc1ccc(F)cc1)Cc1nc2ccccc2c(=O)[nH]1,i,12*,i,i,i
CCC(O)(c1ccc(OC)cc1)C(CN1CCOCC1)c1ccccc1 (stereo not drawn),i,i,i,i,-6*
CN(CCc1ccccc1)C1CCCN(S(=O)(=O)CC(F)(F)F)C1 (stereo not drawn),i,i,i,i,i
Cc1cc(OCC(=O)N2CCCC2)cc(C)c1Cl,i,i,84*,i,i
COC(=O)c1ccc(/C=N/OCC(=O)NC2CCCC(C)C2C)cc1 (stereo not drawn),i,i,i,i,i
COCCN1CCN(c2c(C)c(C)nc3cc(-c4cccc(OC)c4)nn23)CC1,i,i,48*,i,i
O=Cc1cc(N=Nc2cccc(C(=O)O)c2)ccc1O,i,i,i,i,i
O=C(c1ccc(CN2CCOCC2)cc1)N1CCN(c2ccccc2)CC1,i,i,i,i,-6*
CN1CCN(S(=O)(=O)c2ccc(Cl)cc2)CC1,i,i,48*,i,i
Cc1csc(NC(=O)CSC2=NS(=O)(=O)c3cc(F)ccc3N2)n1,i,i,i,i,i
NC(=O)N/N=C1\c2ccccc2-c2c(C(N)=O)cccc21,i,i,i,i,-5*
COCC(C)NC(C(=O)Nc1ccc(C)c(Cl)c1)c1ccccc1 (stereo not drawn),i,i,59*,i,i
COc1ccc(-n2cc(CNCc3cccnc3)c(-c3cccc(F)c3)n2)cc1,i,i,94*,i,i
Cc1[nH]n2c(=O)c3c(nc2c1-c1ccccc1)CCC3,i,i,i,i,-6*
CCCS(=O)(=O)c1c(S(=O)(=O)CCC)c2cnccn2c1C(=O)c1ccc(Cl)cc1,i,12*,i,i,i
Cc1ccc(S(=O)(=O)c2c(C(=O)c3ccccc3)cnc3cc4c(cc23)OCCO4)cc1,i,18*,i,i,i
CCCCN(CC)CCNC(=O)c1cc2c(C)nc3ccccc3c2o1,i,i,138*,i,i
NS(=O)(=O)c1ccc(NNC(=O)c2ccc(F)cc2F)cc1,i,i,i,i,i
CCNC(=O)COC(=O)c1csc2c1CCCC2,i,i,i,i,i
CCOC(=O)C1(Cc2ccccc2)CCN(Cc2cccn2-c2nccs2)CC1,i,i,46*,i,i
COc1cccc(NC(=O)CCC(=O)Nc2cc(OC)c(NC(=O)c3cccs3)cc2OC)c1,i,i,i,i,i
SMILES,TRPC6 activator,TRPC4 potent,TRPC4 agonist,TRPC6 inh,TRPC4 block
COc1cc(/C=C2/CCCC(C(=O)C(F)(F)F)=C2O)ccc1O,i,i,i,i,i
c1ccc(-c2nc(NCc3ccco3)c3ccccc3n2)nc1,i,i,i,i,-6*
CN(C)c1ccc(C(=S)N2CCN(c3ccc([N+](=O)[O-])cc3)CC2)cc1,i,19*,i,i,i
Cc1cc(C)c(S(=O)(=O)NCCCn2ccnc2)c(C)c1,i,i,68*,i,i
O=C(OCC(=O)N1CCOCC1)c1cccc(S(=O)(=O)N2CCCc3ccccc32)c1,i,15*,i,i,i
Cc1cc(C)cc(OCC(=O)N/N=C\c2cn(C)nc2C)c1,i,i,i,i,i
CCCOc1ccc(Br)cc1/C=N/O,i,i,i,i,-6*
CC(CCc1ccccc1)NC(=O)CNC(=O)N1CC(=O)Nc2ccccc21 (stereo not drawn),i,i,i,i,i
CCOC(=O)c1cc(=O)n(Cc2ccccc2C)c2ccccc12,i,15*,i,i,i
Cc1ccc(C)c(N2CCN(CCCNC(=O)CCn3c(=O)c4cccn4c4cccnc43)CC2)c1,i,i,i,i,i
CCCNC(=O)c1ccccc1NC(=O)c1ccc(CSc2ccccc2)cc1,i,i,i,i,i
CCN(CC(=O)NCc1cccs1)C(=O)c1ccc(S(=O)(=O)Nc2ccccc2F)cc1,i,i,i,i,i
COc1cc2nc(Nc3ccc(C)c(Cl)c3)nc(N)c2cc1OC,i,i,i,i,i
CC1=C(C(=O)OCCOc2ccccc2)C(c2ccsc2)NC(=O)N1C (stereo not drawn),i,i,i,i,i
CN(C)C(CNC(=O)c1oc2ccccc2c1CSc1ncn[nH]1)c1ccco1 (stereo not drawn),i,i,i,i,-7*
O=c1c2ccccc2nnn1CSc1nnc(-c2cccnc2)n1-c1ccccc1F,i,i,i,i,i
Cc1ccc(Nc2nc(N)c([N+](=O)[O-])c(N3CCOCC3)n2)cc1,i,i,i,i,i
COc1ccc(C(CNC(=O)c2cccc(NS(=O)(=O)c3ccc(Br)cc3)c2)N(C)C)cc1 (stereo not drawn),i,i,154*,i,i
O=C(OCC(=O)N1CCCC1=O)c1cccc(S(=O)(=O)N2CCOCC2)c1,i,i,i,i,i
CCCN(CCC)CCCNC(=O)c1cc2c(-c3ccc(OC)c(OC)c3)nn(C)c2s1,i,i,114*,i,i
COc1ccc(C(=O)NNC(=S)NC(=O)c2ccco2)cc1,i,i,50*,i,i
